Activity calls are given as the source filed them. The calls are words filed in the database; no cut-off is given here.
Legend:
[1] = system: A549; assay: Induction of apoptotic morphological alterations in human A549 cells assessed as DNA condensation at IC50 after 24 hrs by transmission electron microscopy; type: functional, cell-based
In short: (§1)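 Cells were fixed in 2.5% glutaraldehyde in 0.1 M PBS pH 7.4 and held overnight at 4 °C, then agar-embedded and post-fixed in 2% osmium tetroxide. They were dehydrated through graded ethanol, embedded in EPON 812, ultrathin-sectioned and examined by transmission electron microscopy.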

[2] = system: C6; assay: Induction of apoptotic morphological alterations in rat C6 cells assessed as organellar membrane damage at IC50 after 24 hrs by transmission electron microscopy; type: functional, cell-based; in short: as §1
[3] = molecular target: RAC-alpha serine/threonine-protein kinase (Rattus norvegicus, UniProt P47196); assay: Inhibition of Akt in rat C6 cells after 24 hrs by ELISA; type: cell-based
In short: (§2)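 In-cell colorimetric ELISA: 10,000 cells/well were treated 24 h, then fixed in 4% formaldehyde for 15 min, permeabilised, quenched and blocked. Primary antibody ran overnight at 4 °C, then HRP conjugate for 30 min, then TMB; absorbance was read at 450 nm. Wells were in triplicate and blank-subtracted. Activity is relative to untreated cells; IC50 came from graphs of three concentrations.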

[4] = system: A549; assay: Induction of mitochondrial membrane potential loss in human A549 cells assessed as intact mitochondrial membrane potential at IC50 measured after 24 hrs by JC-1 staining based flow cytometric analysis (reference value: 90.4%); type: functional
[5] = system: A549; assay: Induction of mitochondrial membrane potential loss in human A549 cells at IC50 measured after 24 hrs by JC-1 staining based flow cytometric analysis (reference value: 9.8%); type: functional
[6] = system: A549; assay: Induction of apoptotic morphological alterations in human A549 cells assessed as organellar membrane damage at IC50 after 24 hrs by transmission electron microscopy; type: functional, cell-based; in short: as §1
[7] = system: C6; assay: Induction of apoptotic morphological alterations in rat C6 cells assessed as cell shrinkage at IC50 after 24 hrs by transmission electron microscopy; type: functional, cell-based; in short: as §1
[8] = system: A549; assay: Induction of apoptosis in human A549 cells assessed as caspase-3 negative cell level at IC50 after 24 hrs by FITC-A labeled flow cytometry (reference value: 98.1%); type: functional
[9] = system: C6; assay: Induction of mitochondrial membrane potential loss in rat C6 cells at IC50 measured after 24 hrs by JC-1 staining based flow cytometric analysis (reference value: 19.9%); type: functional
[10] = Selectivity index, ratio of IC50 for mouse NIH/3T3 cells to IC50 for rat C6 cells; type: toxicity; settings: NIH/3T3 cells versus C6 cells, read-out: Ratio IC50
In short: (§3)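 Selectivity index = IC50 for NIH/3T3 normal fibroblasts / IC50 for the cancer line (A549 or C6). […] An IC50 above 403.00 was taken as 403.00.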

[11] = system: C6; assay: Induction of apoptosis in rat C6 cells assessed as early/late apoptotic cells at IC50 after 24 hrs by Annexin V-FITC/PI staining based flow cytometry (reference value: 8%); type: functional
[12] = system: A549; assay: Induction of apoptotic morphological alterations in human A549 cells assessed as rounding of cells at IC50 after 24 hrs by transmission electron microscopy; type: functional, cell-based; in short: as §1
[13] = molecular target: Focal adhesion kinase 1 (Rattus norvegicus, UniProt O35346); assay: Inhibition of FAK phasphorylation at Tyr397 residues in rat C6 cells after 24 hrs by ELISA; type: cell-based
In short: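 Cell-based colorimetric ELISA in C6 cells treated 24 h: cells were fixed in 4% formaldehyde for 20 min, quenched, and blocked for 1 h. Anti-FAK pTyr397, anti-FAK and anti-GAPDH primaries ran overnight at 4 °C, then HRP secondaries for 1.5 h and substrate for 30 min. OD450 was read in duplicate wells; pFAK was normalised to GAPDH. IC50 came from graphs of three concentrations.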

[14] = system: A549; assay: Induction of apoptosis in human A549 cells assessed as viable cells at IC50 after 24 hrs by Annexin V-FITC/PI staining based flow cytometry (reference value: 89%); type: functional
[15] = system: A549; assay: Cytotoxicity against human A549 cells assessed as decrease in cell viability after 24 hrs by MTT assay; type: functional, cell-based; settings: A549, 24 h
In short: (§4)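 Viability was read as cellular MTT reduction. Cisplatin and GSK690693 were run as reference controls. IC50 values were derived for each cell line.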

[16] = system: A549; assay: Induction of apoptotic morphological alterations in human A549 cells assessed as cell shrinkage at IC50 after 24 hrs by transmission electron microscopy; type: functional, cell-based; in short: as §1
[17] = molecular target: RAC-alpha serine/threonine-protein kinase (Homo sapiens, UniProt P31749); assay: Inhibition of Akt in human A549 cells after 24 hrs by ELISA; type: cell-based; in short: as §2
[18] = Selectivity index, ratio of IC50 for mouse NIH/3T3 cells to IC50 for human A549 cells; type: toxicity; settings: NIH/3T3 cells versus A549 cells, read-out: Ratio IC50; in short: as §3
[19] = system: C6; assay: Induction of mitochondrial membrane potential loss in rat C6 cells assessed as intact mitochondrial membrane potential at IC50 measured after 24 hrs by JC-1 staining based flow cytometric analysis (reference value: 80%); type: functional
[20] = system: C6; assay: Induction of apoptosis in rat C6 cells assessed as caspase-3 negative cell level at IC50 after 24 hrs by FITC-A labeled flow cytometry (reference value: 96.4%); type: functional
[21] = system: A549; assay: Induction of apoptosis in human A549 cells assessed as early/late apoptotic cells at IC50 after 24 hrs by Annexin V-FITC/PI staining based flow cytometry (reference value: 7.1%); type: functional
[22] = system: A549; assay: Induction of apoptotic morphological alterations in human A549 cells assessed as disruption of cellular organization at IC50 after 24 hrs by transmission electron microscopy; type: functional, cell-based; in short: as §1
[23] = system: C6; assay: Cytotoxicity against rat C6 cells assessed as decrease in cell viability after 24 hrs by MTT assay; type: functional, cell-based; settings: C6, 24 h; in short: as §4
[24] = system: C6; assay: Induction of apoptotic morphological alterations in rat C6 cells assessed as disruption of cellular organization at IC50 after 24 hrs by transmission electron microscopy; type: functional, cell-based; in short: as §1
[25] = system: C6; assay: Induction of apoptotic morphological alterations in rat C6 cells assessed as rounding of cells at IC50 after 24 hrs by transmission electron microscopy; type: functional, cell-based; in short: as §1
[26] = system: C6; assay: Induction of apoptotic morphological alterations in rat C6 cells assessed as DNA condensation at IC50 after 24 hrs by transmission electron microscopy; type: functional, cell-based; in short: as §1
[27] = system: C6; assay: Induction of apoptosis in rat C6 cells assessed as caspase-3 positive cell level at IC50 after 24 hrs by FITC-A labeled flow cytometry (reference value: 4.8%); type: functional
[28] = system: NIH3T3; assay: Cytotoxicity against mouse NIH/3T3 cells assessed as decrease in cell viability after 24 hrs by MTT assay; type: cell-based; settings: NIH3T3, 24 h; in short: as §4
[29] = system: A549; assay: Induction of apoptosis in human A549 cells assessed as caspase-3 positive cell level at IC50 after 24 hrs by FITC-A labeled flow cytometry (reference value: 2.1%); type: functional
[30] = system: C6; assay: Induction of apoptosis in rat C6 cells assessed as viable cells at IC50 after 24 hrs by Annexin V-FITC/PI staining based flow cytometry (reference value: 90%); type: functional
[31] = system: A549; assay: Induction of apoptotic morphological alterations in human A549 cells assessed as membrane damage at IC50 after 24 hrs by transmission electron microscopy; type: functional, cell-based; in short: as §1
[32] = system: A549; assay: Induction of apoptotic morphological alterations in human A549 cells assessed as increase in large vacuoles in cytoplasm containing degraded cellular material at IC50 after 24 hrs by transmission electron microscopy; type: functional, cell-based; in short: as §1
[33] = system: C6; assay: Induction of apoptotic morphological alterations in rat C6 cells assessed as chromatin condensation at IC50 after 24 hrs by transmission electron microscopy; type: functional, cell-based; in short: as §1
[34] = system: A549; assay: Induction of apoptotic morphological alterations in human A549 cells assessed as nuclear fragmentation at IC50 after 24 hrs by transmission electron microscopy; type: functional, cell-based; in short: as §1
[35] = system: C6; assay: Induction of apoptotic morphological alterations in rat C6 cells assessed as membrane damage at IC50 after 24 hrs by transmission electron microscopy; type: functional, cell-based; in short: as §1
[36] = system: C6; assay: Induction of apoptotic morphological alterations in rat C6 cells assessed as large vacuoles at IC50 after 24 hrs by transmission electron microscopy; type: functional, cell-based; in short: as §1

Sequence of Focal adhesion kinase 1 (O35346 whole entry): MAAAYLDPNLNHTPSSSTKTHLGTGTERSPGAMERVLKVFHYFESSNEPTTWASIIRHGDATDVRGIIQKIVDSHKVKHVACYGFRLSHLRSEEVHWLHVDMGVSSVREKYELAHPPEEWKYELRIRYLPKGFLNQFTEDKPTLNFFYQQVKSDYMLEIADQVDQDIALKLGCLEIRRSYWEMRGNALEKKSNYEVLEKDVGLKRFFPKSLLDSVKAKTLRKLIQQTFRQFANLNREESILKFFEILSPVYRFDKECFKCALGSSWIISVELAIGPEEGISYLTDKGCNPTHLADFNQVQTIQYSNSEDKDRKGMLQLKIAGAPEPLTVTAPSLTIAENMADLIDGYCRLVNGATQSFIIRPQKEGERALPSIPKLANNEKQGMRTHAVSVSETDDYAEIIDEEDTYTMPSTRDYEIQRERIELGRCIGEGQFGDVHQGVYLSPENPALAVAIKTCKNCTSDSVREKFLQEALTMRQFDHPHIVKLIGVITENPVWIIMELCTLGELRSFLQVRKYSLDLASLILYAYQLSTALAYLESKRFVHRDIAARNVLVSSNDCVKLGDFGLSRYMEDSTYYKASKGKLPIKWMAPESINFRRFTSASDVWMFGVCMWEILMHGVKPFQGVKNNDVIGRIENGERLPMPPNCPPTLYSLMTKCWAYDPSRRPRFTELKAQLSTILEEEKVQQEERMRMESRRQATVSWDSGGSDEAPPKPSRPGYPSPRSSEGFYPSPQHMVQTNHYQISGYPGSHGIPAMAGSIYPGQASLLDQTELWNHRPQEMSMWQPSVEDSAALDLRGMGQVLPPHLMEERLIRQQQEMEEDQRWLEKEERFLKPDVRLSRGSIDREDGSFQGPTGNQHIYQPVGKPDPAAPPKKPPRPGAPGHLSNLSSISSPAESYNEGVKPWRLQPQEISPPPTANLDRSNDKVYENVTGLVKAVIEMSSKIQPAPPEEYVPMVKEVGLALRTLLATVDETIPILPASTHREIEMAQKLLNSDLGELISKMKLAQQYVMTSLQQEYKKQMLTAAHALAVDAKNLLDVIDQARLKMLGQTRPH
Sequence of RAC-alpha serine/threonine-protein kinase (Rattus norvegicus, UniProt P47196) (P47196 whole entry): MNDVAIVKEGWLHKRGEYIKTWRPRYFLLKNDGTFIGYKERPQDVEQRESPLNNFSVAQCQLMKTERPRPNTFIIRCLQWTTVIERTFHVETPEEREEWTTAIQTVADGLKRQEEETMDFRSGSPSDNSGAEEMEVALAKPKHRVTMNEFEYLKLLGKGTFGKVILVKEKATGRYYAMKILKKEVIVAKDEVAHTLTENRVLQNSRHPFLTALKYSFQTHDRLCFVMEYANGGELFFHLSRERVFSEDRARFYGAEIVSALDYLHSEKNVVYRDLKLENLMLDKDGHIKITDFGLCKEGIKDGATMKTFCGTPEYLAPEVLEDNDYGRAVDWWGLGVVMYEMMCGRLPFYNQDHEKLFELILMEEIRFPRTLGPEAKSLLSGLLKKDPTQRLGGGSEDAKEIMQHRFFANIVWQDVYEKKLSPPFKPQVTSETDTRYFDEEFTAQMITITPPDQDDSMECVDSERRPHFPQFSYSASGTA
Sequence of RAC-alpha serine/threonine-protein kinase (Homo sapiens, UniProt P31749) (P31749 whole entry): as the sequence (P47196 whole entry) above, with N2S, E46D, S50A, R112K, T117E, A137S, T389K, N410G, D415H counted along it

SMILES	Activity [1]	Activity [2]	IC50 [3]	Activity [4]	Activity [5]	Activity [6]	Activity [7]	Activity [8]	Activity [9]	selectivity ratio [10]	Activity [11]	Activity [12]	IC50 [13]	Activity [14]	IC50 [15]	Activity [16]	IC50 [17]	selectivity ratio [18]	IC50 [23]	IC50 [28]	other results
O=C(CSc1nnc(COc2ccc3c(c2)CCCC3)o1)Nc1ncc([N+](=O)[O-])s1	Active	Active	44.5 µM	2.4%	95.5%	Active	Active	95.1%	98%	> 6.04	12.3%	Active	105 µM	67.8%	115 µM	Active	138 µM	> 3.5	66.7 µM	> 403 µM	Activity [19]: 0.6%; Activity [20]: 90.1%; Activity [21]: 25.3%; Activity [22]: Active; Activity [24]: Active; Activity [25]: Active; Activity [26]: Active; Activity [27]: 11.3%; Activity [29]: 5.4%; Activity [30]: 80.8%
O=C(CSc1nnc(COc2ccc3c(c2)CCCC3)o1)Nc1nc2ccc(Cl)cc2s1										1.04					263 µM			0.94	237 µM	247 µM	
O=C(CSc1nnc(COc2ccc3c(c2)CCCC3)o1)Nc1nc2ccccc2s1										0.63					247 µM			0.39	153 µM	96.7 µM	
CCOc1ccc2nc(NC(=O)CSc3nnc(COc4ccc5c(c4)CCCC5)o3)sc2c1										> 4.32					283 µM			> 1.42	93.3 µM	> 403 µM	
Cc1ccc2nc(NC(=O)CSc3nnc(COc4ccc5c(c4)CCCC5)o3)sc2c1										> 3.72					210 µM			> 1.92	108 µM	> 403 µM	
O=C(CSc1nnc(COc2ccc3c(c2)CCCC3)o1)Nc1nccs1										> 1.89					228 µM			> 1.76	213 µM	> 403 µM	
O=C(CSc1nnc(COc2ccc3c(c2)CCCC3)o1)Nc1nc2ccc([N+](=O)[O-])cc2s1										3.41					233 µM			1.44	98.3 µM	336 µM	
O=C(CSc1nnc(COc2ccc3c(c2)CCCC3)o1)Nc1nc2ccc(F)cc2s1	Active	Active	165 µM	78.2%	21%	Active	Active	93.5%	60.1%	3.27	11.9%	Active	118 µM	79.1%	91.7 µM	Active	98.3 µM	3.18	89.3 µM	292 µM	Activity [19]: 32.6%; Activity [20]: 90.8%; Activity [21]: 17%; Activity [22]: Active; Activity [24]: Active; Activity [25]: Active; Activity [26]: Active; Activity [27]: 11.7%; Activity [29]: 7.1%; Activity [30]: 84.9%
CCn1c(-c2nonc2N)nc2c(C#CC(C)(C)O)ncc(OC[C@H]3CCCNC3)c21 [GSK-690693]			6.97 µM												105 µM				14.5 µM		
COc1ccc2nc(NC(=O)CSc3nnc(COc4ccc5c(c4)CCCC5)o3)sc2c1	Active	Active	2.6 µM	69.8%	27.9%	Active	Active	76.4%	74.4%	20.4	5%	Active	19.5 µM	71.7%	39.3 µM	Active	27.5 µM	2.4	4.63 µM	94.3 µM	Activity [31]: Active; Activity [32]: Active; Activity [33]: Active; Activity [19]: 24.4%; Activity [34]: Active; Activity [20]: 69.8%; Activity [21]: 12.2%; Activity [22]: Active; Activity [24]: Active; Activity [25]: Active; Activity [26]: Active; Activity [27]: 33.9%; Activity [29]: 25%; Activity [35]: Active; Activity [30]: 92.3%; Activity [36]: Active

Reference: ChEMBL document CHEMBL4152328, “Design, synthesis, in vitro and in silico evaluation of a new series of oxadiazole-based anticancer agents as potential Akt and FAK inhibitors” (Eur J Med Chem, 2018)
